# Columns and labels:
# Staphylococcus aureus [1] = assay: Antibacterial activity against Staphylococcus aureus SA1199 at 5 ug by disk diffusion method; details: read-out: IZ
# Staphylococcus aureus [2] = assay: Antibacterial activity against Staphylococcus aureus SA1199B overexpressing NorA at 5 ug by disk diffusion method; format: functional; details: read-out: IZ
# Outline: (§1)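 Agar diffusion on Mueller-Hinton agar (adjusted to 20 μg/ml Ca²⁺ and 10 μg/ml Mg²⁺), used plain or with the efflux inhibitor incorporated at the stated concentration. Disks were 5 μg for the fluoroquinolones and 30 μg for chloramphenicol. Plates were incubated overnight at 37°C, and inhibition zone diameters were measured. Values are means of at least three independent experiments.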
# Staphylococcus aureus [3] = assay: Increase in 16 ug/ml Norfloxacin accumulation in Staphylococcus aureus SA1199B mutant overexpressing NorA measured per mg of cell protein at 128 ug/ml after 5 mins; format: functional, organism-based
# Outline: (§2)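 SA-1199B was grown to mid-exponential phase in MH broth (4–5 h, 37°C, shaken), then washed and resuspended in 50 mM sodium phosphate, pH 7.0. Cells got norfloxacin at one-quarter MIC, alone or with inhibitor at 128 μg/ml. At 5–20 min, cells were spun through silicone-paraffin oil into orthophosphoric acid. Norfloxacin was measured by HPLC fluorescence (ex 240/[…]) as ng/mg BCA protein. Means of triplicate experiments.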
# Staphylococcus aureus [4] = assay: Increase in 2 ug/ml Norfloxacin antibacterial activity against wild type Staphylococcus aureus SA1199 at 128 ug/ml by checker board method; format: functional
# Staphylococcus aureus [5] = assay: Increase in 16 ug/ml Norfloxacin accumulation in Staphylococcus aureus SA1199B mutant overexpressing NorA measured per milligram of cell protein at 128 ug/ml after 20 mins; format: functional, organism-based
# Outline: as §2
# Staphylococcus aureus [6] = assay: Increase in 5 ug ciprofloxacin antibacterial activity against Staphylococcus aureus SA1199B mutant overexpressing NorA at 128 ug/ml by disk diffusion method; format: functional
# Outline: as §1
# Staphylococcus aureus [7] = assay: Increase in 5 ug moxifloxacin antibacterial activity against Staphylococcus aureus SA1199B mutant overexpressing NorA at 128 ug/ml by disk diffusion method; format: functional
# Outline: as §1
# Staphylococcus aureus [8] = assay: Increase in 64 ug/ml Norfloxacin antibacterial activity against Staphylococcus aureus SA1199B mutant overexpressing NorA at 128 ug/ml by checker board method; format: functional
# Staphylococcus aureus [9] = assay: Increase in 5 ug Norfloxacin antibacterial activity against Staphylococcus aureus SA1199B mutant overexpressing NorA at 128 ug/ml by disk diffusion method; format: functional
# Outline: as §1
# Staphylococcus aureus [10] = assay: Increase in 16 ug/ml Norfloxacin accumulation in Staphylococcus aureus SA1199B mutant overexpressing NorA at 128 ug/ml after 20 mins; format: functional
# Outline: as §2
# Staphylococcus aureus [11] = assay: Increase in 16 ug/ml Norfloxacin accumulation in wild type Staphylococcus aureus SA1199 at 128 ug/ml after 20 mins; format: functional
# Outline: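 Mid-exponential SA-1199 cells were washed and resuspended in 50 mM sodium phosphate, pH 7.0. They were exposed at time zero to norfloxacin at one-quarter MIC, alone or with EPI at 128 μg/ml. At 5–20 min, cells were spun through silicone-paraffin oil into orthophosphoric acid. Lysate norfloxacin was measured by C18 HPLC with fluorescence detection (ex 240, em 280 nm) and normalized to BCA protein (ng/mg). Triplicate experiments, mean reported.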
# Staphylococcus aureus [12] = assay: Increase in 5 ug levofloxacin antibacterial activity against Staphylococcus aureus SA1199B mutant overexpressing NorA at 128 ug/ml by disk diffusion method; format: functional
# Outline: as §1
# Staphylococcus aureus [13] = assay: Antibacterial activity against Staphylococcus aureus; format: functional
# Outline: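 Tube broth dilution MIC against SA-1199 and NorA-overproducing SA-1199B in Mueller-Hinton broth with 20 μg/ml Ca²⁺ and 10 μg/ml Mg²⁺. Inoculum was a 4–5 h 37°C culture diluted 1/10 (≈10⁶ CFU/ml). Compound range was 512 to 1 μg/ml, dissolved in DMSO (final ≤4%).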
# Staphylococcus aureus [14] = assay: Increase in 5 ug sparfloxacin antibacterial activity against Staphylococcus aureus SA1199B mutant overexpressing NorA at 128 ug/ml by disk diffusion method; format: functional
# Outline: as §1
# Staphylococcus aureus [15] = assay: Increase in 30 ug chloramphenicol antibacterial activity against Staphylococcus aureus SA1199B mutant overexpressing NorA at 128 ug/ml by disk diffusion method; format: functional
# Outline: as §1
# Staphylococcus aureus [16] = assay: Increase in 5 ug ofloxacin antibacterial activity against Staphylococcus aureus SA1199B mutant overexpressing NorA at 128 ug/ml by disk diffusion method; format: functional
# Outline: as §1
# Staphylococcus aureus [17] = assay: Antibacterial activity against Staphylococcus aureus SA1199B overexpressing NorA at 30 ug by disk diffusion method; format: functional; details: read-out: IZ
# Outline: as §1
# Staphylococcus aureus [18] = assay: Increase in 5 ug moxifloxacin antibacterial activity against Staphylococcus aureus SA1199B mutant overexpressing NorA at 16 ug/ml by disk diffusion method; format: functional
# Outline: as §1
# Staphylococcus aureus [19] = assay: Increase in 5 ug ciprofloxacin antibacterial activity against Staphylococcus aureus SA1199B mutant overexpressing NorA at 16 ug/ml by disk diffusion method; format: functional
# Outline: as §1
# Staphylococcus aureus [20] = assay: Increase in 5 ug ofloxacin antibacterial activity against Staphylococcus aureus SA1199B mutant overexpressing NorA at 16 ug/ml by disk diffusion method; format: functional
# Outline: as §1
# Staphylococcus aureus [21] = assay: Increase in 5 ug levofloxacin antibacterial activity against Staphylococcus aureus SA1199B mutant overexpressing NorA at 64 ug/ml by disk diffusion method; format: functional
# Outline: as §1
# Staphylococcus aureus [22] = assay: Increase in 30 ug chloramphenicol antibacterial activity against Staphylococcus aureus SA1199B mutant overexpressing NorA at 32 ug/ml by disk diffusion method; format: functional
# Outline: as §1
# Staphylococcus aureus [23] = assay: Increase in 5 ug sparfloxacin antibacterial activity against Staphylococcus aureus SA1199B mutant overexpressing NorA at 32 ug/ml by disk diffusion method; format: functional
# Outline: as §1
# Staphylococcus aureus [24] = assay: Increase in 5 ug moxifloxacin antibacterial activity against Staphylococcus aureus SA1199B mutant overexpressing NorA at 32 ug/ml by disk diffusion method; format: functional
# Outline: as §1
# Staphylococcus aureus [25] = assay: Increase in 5 ug sparfloxacin antibacterial activity against Staphylococcus aureus SA1199B mutant overexpressing NorA at 64 ug/ml by disk diffusion method; format: functional
# Outline: as §1
# Staphylococcus aureus [26] = assay: Increase in 5 ug Norfloxacin antibacterial activity against Staphylococcus aureus SA1199B mutant overexpressing NorA at 32 ug/ml by disk diffusion method; format: functional
# Outline: as §1
# Staphylococcus aureus [27] = assay: Increase in 5 ug levofloxacin antibacterial activity against Staphylococcus aureus SA1199B mutant overexpressing NorA at 16 ug/ml by disk diffusion method; format: functional
# Outline: as §1
# Staphylococcus aureus [28] = assay: Increase in 5 ug ciprofloxacin antibacterial activity against Staphylococcus aureus SA1199B mutant overexpressing NorA at 32 ug/ml by disk diffusion method; format: functional
# Outline: as §1
# Staphylococcus aureus [29] = assay: Increase in 5 ug ciprofloxacin antibacterial activity against Staphylococcus aureus SA1199B mutant overexpressing NorA at 64 ug/ml by disk diffusion method; format: functional
# Outline: as §1
# Staphylococcus aureus [30] = assay: Increase in 30 ug chloramphenicol antibacterial activity against Staphylococcus aureus SA1199B mutant overexpressing NorA at 16 ug/ml by disk diffusion method; format: functional
# Outline: as §1
# Staphylococcus aureus [31] = assay: Increase in 30 ug chloramphenicol antibacterial activity against Staphylococcus aureus SA1199B mutant overexpressing NorA at 64 ug/ml by disk diffusion method; format: functional
# Outline: as §1
# Staphylococcus aureus [32] = assay: Increase in 5 ug sparfloxacin antibacterial activity against Staphylococcus aureus SA1199B mutant overexpressing NorA at 16 ug/ml by disk diffusion method; format: functional
# Outline: as §1
# Staphylococcus aureus [33] = assay: Increase in 5 ug moxifloxacin antibacterial activity against Staphylococcus aureus SA1199B mutant overexpressing NorA at 64 ug/ml by disk diffusion method; format: functional
# Outline: as §1
# Staphylococcus aureus [34] = assay: Increase in 5 ug ofloxacin antibacterial activity against Staphylococcus aureus SA1199B mutant overexpressing NorA at 64 ug/ml by disk diffusion method; format: functional
# Outline: as §1
# Staphylococcus aureus [35] = assay: Increase in 5 ug Norfloxacin antibacterial activity against Staphylococcus aureus SA1199B mutant overexpressing NorA at 64 ug/ml by disk diffusion method; format: functional
# Outline: as §1
# Staphylococcus aureus [36] = assay: Increase in 5 ug ofloxacin antibacterial activity against Staphylococcus aureus SA1199B mutant overexpressing NorA at 32 ug/ml by disk diffusion method; format: functional
# Outline: as §1
# Staphylococcus aureus [37] = assay: Increase in 5 ug Norfloxacin antibacterial activity against Staphylococcus aureus SA1199B mutant overexpressing NorA at 16 ug/ml by disk diffusion method; format: functional
# Outline: as §1
# Staphylococcus aureus [38] = assay: Increase in 5 ug levofloxacin antibacterial activity against Staphylococcus aureus SA1199B mutant overexpressing NorA at 32 ug/ml by disk diffusion method; format: functional
# Outline: as §1
SMILES,Drug uptake (Staphylococcus aureus [3]) [ng/mg],MIC (Staphylococcus aureus [4]) [µg/mL],Drug uptake (Staphylococcus aureus [5]) [ng/mg],inhibition zone (IZ) (Staphylococcus aureus [6]) [mm],inhibition zone (IZ) (Staphylococcus aureus [7]) [mm],MIC (Staphylococcus aureus [8]) [µg/mL],inhibition zone (IZ) (Staphylococcus aureus [9]) [mm],Activity (Staphylococcus aureus [10]) [%],Activity (Staphylococcus aureus [11]) [%],inhibition zone (IZ) (Staphylococcus aureus [12]) [mm],MIC (Staphylococcus aureus [13]) [µg/mL],inhibition zone (IZ) (Staphylococcus aureus [14]) [mm],inhibition zone (IZ) (Staphylococcus aureus [15]) [mm],inhibition zone (IZ) (Staphylococcus aureus [16]) [mm],inhibition zone (IZ) (Staphylococcus aureus [18]) [mm],inhibition zone (IZ) (Staphylococcus aureus [19]) [mm],inhibition zone (IZ) (Staphylococcus aureus [20]) [mm],inhibition zone (IZ) (Staphylococcus aureus [21]) [mm],inhibition zone (IZ) (Staphylococcus aureus [22]) [mm],inhibition zone (IZ) (Staphylococcus aureus [23]) [mm],further results
C[C@@H]1CN(c2c(F)c(N)c3c(=O)c(C(=O)O)cn(C4CC4)c3c2F)C[C@H](C)N1 [SPARFLOXACIN],–,–,–,–,–,–,–,–,–,–,–,–,–,–,–,–,–,–,–,–,zone of inhibition at 5 µg/disc (Staphylococcus aureus [1]): 30 mm
O=C(O)c1cn(C2CC2)c2cc(N3CCNCC3)c(F)cc2c1=O [CIPROFLOXACIN],–,–,–,–,–,–,–,–,–,–,–,–,–,–,–,–,–,–,–,–,zone of inhibition at 5 µg/disc (Staphylococcus aureus [2]): 13 mm
[O-][S+](Cc1nc2ccccc2n2cccc12)c1nc2ccccc2[nH]1 (configuration not stated),270,1,400,19,28,16,10,40,10,24,> 512,28,25,23,–,–,–,–,–,–,–
O=C(N[C@H](CO)[C@H](O)c1ccc([N+](=O)[O-])cc1)C(Cl)Cl [CHLORAMPHENICOL],–,–,–,–,–,–,–,–,–,–,–,–,–,–,–,–,–,–,–,–,zone of inhibition at 30 µg/disc (Staphylococcus aureus [17]): 24 mm
COC(=O)[C@H]1[C@H]2C[C@@H]3c4[nH]c5cc(OC)ccc5c4CCN3C[C@H]2C[C@@H](OC(=O)c2cc(OC)c(OC)c(OC)c2)[C@@H]1OC [RESERPINE],270,1,400,22,28,8,13,40,10,24,> 512,28,25,21,28,16,19,24,24,27,inhibition zone (IZ) (Staphylococcus aureus [24]): 28 mm; inhibition zone (IZ) (Staphylococcus aureus [25]): 27 mm; inhibition zone (IZ) (Staphylococcus aureus [26]): 12 mm; inhibition zone (IZ) (Staphylococcus aureus [27]): 22 mm; inhibition zone (IZ) (Staphylococcus aureus [28]): 18 mm; inhibition zone (IZ) (Staphylococcus aureus [29]): 20 mm; inhibition zone (IZ) (Staphylococcus aureus [30]): 24 mm; inhibition zone (IZ) (Staphylococcus aureus [31]): 25 mm; inhibition zone (IZ) (Staphylococcus aureus [32]): 27 mm; inhibition zone (IZ) (Staphylococcus aureus [33]): 28 mm; inhibition zone (IZ) (Staphylococcus aureus [34]): 20 mm; inhibition zone (IZ) (Staphylococcus aureus [35]): 12 mm; inhibition zone (IZ) (Staphylococcus aureus [36]): 19 mm; inhibition zone (IZ) (Staphylococcus aureus [37]): 9 mm; inhibition zone (IZ) (Staphylococcus aureus [38]): 24 mm
COc1ccc2[nH]c([S+]([O-])Cc3ncc(C)c(OC)c3C)nc2c1 (configuration not stated) [OMEPRAZOLE],270,1,400,22,30,8,14,40,10,25,> 512,28,25,23,27,13,18,23,24,27,inhibition zone (IZ) (Staphylococcus aureus [24]): 27 mm; inhibition zone (IZ) (Staphylococcus aureus [25]): 27 mm; inhibition zone (IZ) (Staphylococcus aureus [26]): 6 mm; inhibition zone (IZ) (Staphylococcus aureus [27]): 21 mm; inhibition zone (IZ) (Staphylococcus aureus [28]): 15 mm; inhibition zone (IZ) (Staphylococcus aureus [29]): 19 mm; inhibition zone (IZ) (Staphylococcus aureus [30]): 24 mm; inhibition zone (IZ) (Staphylococcus aureus [31]): 24 mm; inhibition zone (IZ) (Staphylococcus aureus [32]): 26 mm; inhibition zone (IZ) (Staphylococcus aureus [33]): 29 mm; inhibition zone (IZ) (Staphylococcus aureus [34]): 20 mm; inhibition zone (IZ) (Staphylococcus aureus [35]): 12 mm; inhibition zone (IZ) (Staphylococcus aureus [36]): 18 mm; inhibition zone (IZ) (Staphylococcus aureus [37]): 6 mm; inhibition zone (IZ) (Staphylococcus aureus [38]): 21 mm

# Source: ChEMBL document CHEMBL1142063, “Synthesis of omeprazole analogues and evaluation of these as potential inhibitors of the multidrug efflux pump NorA of Staphylococcus aureus” (2007)
